In brackets after ≈: the same amount, converted by molar mass. Activity calls are given as the source filed them. The calls are words filed in the database; no cut-off is given here.
Legend:
[1] = tested on: Mycobacterium tuberculosis; test: Antitubercular activity against Mycobacterium tuberculosis H37Rv measured after 7 days by resazurin microtiter assay; format: functional; conditions: 168 h, time 7 day
How it was run: (§1)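 Resazurin microtiter assay with two-fold drug dilutions in complete 7H9 broth. Exponential-phase cells are diluted to a final OD600 of 0.005 in 7H9 without Tween. Incubation is 7 days at 37°C, then 0.01% resazurin is added and plates are held 24 h more. MIC is the lowest concentration preventing the blue-to-pink change. Each MIC is determined three times in duplicate experiments.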

[2] = Solubility of compound in water; format: physicochemical; conditions: buffer
[3] = tested on: Mycolicibacterium smegmatis; test: Antibacterial activity against Mycobacterium smegmatis measured after 7 days by resazurin microtiter assay; format: functional; conditions: 168 h, time 7 day; how it was run: as §1
Mycolicibacterium aurum = test: Antibacterial activity against Mycobacterium aurum measured after 7 days by resazurin microtiter assay; format: functional; conditions: 168 h, time 7 day; how it was run: as §1
Mycobacterium marinum = test: Antibacterial activity against Mycobacterium marinum measured after 7 days by resazurin microtiter assay; format: functional; conditions: 168 h, time 7 day; how it was run: as §1
Pseudomonas aeruginosa = test: Antibacterial activity against Pseudomonas aeruginosa measured after 7 days by resazurin microtiter assay; format: functional; conditions: 168 h, time 7 day
Acinetobacter baumannii = test: Antibacterial activity against Acinetobacter baumannii measured after 7 days by resazurin microtiter assay; format: functional; conditions: 168 h, time 7 day
Klebsiella aerogenes = test: Antibacterial activity against Enterobacter aerogenes measured after 7 days by resazurin microtiter assay; format: functional; conditions: 168 h, time 7 day
Enterobacter cloacae = test: Antibacterial activity against Enterobacter cloacae measured after 7 days by resazurin microtiter assay; format: functional; conditions: 168 h, time 7 day
Staphylococcus aureus = test: Antibacterial activity against Staphylococcus aureus measured after 7 days by resazurin microtiter assay; format: functional; conditions: 168 h, time 7 day
Klebsiella pneumoniae = test: Antibacterial activity against Klebsiella pneumoniae measured after 7 days by resazurin microtiter assay; format: functional; conditions: 168 h, time 7 day
Vero = test: Cytotoxicity against African green monkey Vero cells assessed as reduction in cell viability measured after 24 to 48 hrs by Celltiter-glo assay; format: cell-based, Chlorocebus sabaeus; conditions: chlorocebus sabaeus, vero; time 24-48 hrs
How it was run: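 Vero cells are grown in DMEM with 10% FBS and seeded at 25000 cells/well. Compound is added at 1% final DMSO, with 24 and 48 h incubation. ATP is read by CellTiter-Glo luminescence. IC50 is the concentration giving a 50% drop in ATP signal versus the DMSO control.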

Macrophage = test: Cytotoxicity against human macrophages assessed as reduction in cell viability measured after 6 days by Celltiter-glo assay; format: cell-based; conditions: human, macrophage, 144 h; time 6 day
How it was run: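 Infected human macrophages, with or without drug, are incubated 6 days. Viability is checked by visual inspection and by CellTiter-Glo ATP luminescence.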

[4] = tested on: Mycobacterium tuberculosis; test: Antitubercular activity against Mycobacterium tuberculosis H37Rv infected in human macrophages assessed as intracellular bacterial load at 0.5 MIC measured after 6 days (reference value: 5.57 to 6.43 logCFU/ml); format: functional, Macrophage; conditions: time 6 day
[5] = tested on: Mycobacterium tuberculosis; test: Antitubercular activity against Mycobacterium tuberculosis H37Rv infected in human macrophages assessed as intracellular bacterial load at MIC measured after 6 days (reference value: 5.57 to 6.43 logCFU/ml); format: functional, Macrophage; conditions: time 6 day
[6] = tested on: Mycobacterium tuberculosis; test: Antitubercular activity against Mycobacterium tuberculosis H37Rv infected in human macrophages assessed as intracellular bacterial load at 2 times MIC measured after 6 days (reference value: 5.57 to 6.43 logCFU/ml); format: functional, Macrophage; conditions: time 6 day
[7] = tested on: Mycobacterium tuberculosis; test: Antitubercular activity against Mycobacterium tuberculosis H37Rv infected in human macrophages assessed as intracellular bacterial load at 4 times MIC measured after 6 days (reference value: 5.57 to 6.43 logCFU/ml); format: functional, Macrophage; conditions: time 6 day
[8] = tested on: Mycobacterium tuberculosis; test: Antitubercular activity against Mycobacterium tuberculosis XDR measured after 7 days by resazurin microtiter assay; format: functional; conditions: 168 h, time 7 day; how it was run: as §1
[9] = tested on: Escherichia coli ATCC 25922; test: Inhibition of DNA gyrase in Escherichia coli ATCC 25922 assessed as elongation of bacterial cells at 2.5 ug/ml measured after 1.5 hrs by DAPI/FM 4-64 staining based confocal fluorescence microscopic analysis; conditions: dose 2.5 µg/ml
How it was run: (§2)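 E. coli ATCC 25922 is grown in LB, and exponential cultures are treated 1.5 h at 37°C. Cells are washed in PBS, fixed 10 min in 4% PFA, and stained 20 min at room temperature with 2 µg/mL DAPI plus 1 µg/mL FM 4-64. Imaging is by confocal microscopy with a 60x oil objective.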

[10] = tested on: Escherichia coli ATCC 25922; test: Inhibition of DNA gyrase in Escherichia coli ATCC 25922 assessed as appearance of filamentous bacterial cells at 2.5 ug/ml measured after 1.5 hrs by DAPI/FM 4-64 staining based confocal fluorescence microscopic analysis; conditions: dose 2.5 µg/ml; how it was run: as §2
[11] = tested on: Escherichia coli ATCC 25922; test: Inhibition of DNA gyrase in Escherichia coli ATCC 25922 assessed as change in DNA morphology at 2.5 ug/ml measured after 1.5 hrs by DAPI/FM 4-64 staining based confocal fluorescence microscopic analysis; conditions: dose 2.5 µg/ml; how it was run: as §2
[12] = tested on: Mycolicibacterium smegmatis; test: Inhibition of DNA gyrase in Mycobacterium smegmatis assessed as elongation of bacterial cells at 2.5 ug/ml measured after 6 hrs by DAPI/FM 4-64 staining based confocal fluorescence microscopic analysis; conditions: dose 2.5 µg/ml
How it was run: (§3)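 M. smegmatis is grown in 7H9, and exponential cultures are treated 6 h at 37°C. Cells are fixed 10 min in 4% PFA in PBS and stained 20 min at room temperature with 2 µg/mL DAPI and 1 µg/mL FM 4-64. Imaging is by confocal microscopy with a 60x oil objective.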

[13] = tested on: Mycolicibacterium smegmatis; test: Inhibition of DNA gyrase in Mycobacterium smegmatis assessed as segmentation of bacterial cells at 2.5 ug/ml measured after 6 hrs by DAPI/FM 4-64 staining based confocal fluorescence microscopic analysis; conditions: dose 2.5 µg/ml; how it was run: as §3

CCn1cc(C(=O)Nc2ccccc2)c(=O)c2ccc3cccnc3c21
MIC90 [1]: 312 µM (≈ 107 µg/mL)
solubility [2]: Insoluble

O=C(O)c1c[nH]c2c(ccc3cccnc32)c1=O
MIC90 [1]: 112 µM (≈ 27 µg/mL)
solubility [2]: Insoluble

NCC[C@H](O)C(=O)N[C@@H]1C[C@H](N)[C@@H](O[C@H]2O[C@H](CN)[C@@H](O)[C@H](O)[C@H]2O)[C@H](O)[C@H]1O[C@H]1O[C@H](CO)[C@@H](O)[C@H](N)[C@H]1O [AMIKACIN]
MIC90 [1]: 1.83 µM (≈ 1.07 µg/mL)
MIC90 [3]: 0.46 µM (≈ 0.269 µg/mL)
MIC90 (Mycolicibacterium aurum): 1.83 µM (≈ 1.07 µg/mL)
MIC90 (Mycobacterium marinum): 3.66 µM (≈ 2.14 µg/mL)
MIC90 (Pseudomonas aeruginosa): 3.66 µM (≈ 2.14 µg/mL)
MIC90 (Acinetobacter baumannii): 14.6 µM (≈ 8.57 µg/mL)

Cn1cc(C(=O)O)c(=O)c2cc([N+](=O)[O-])c3cccnc3c21
MIC90 [1]: 2.64 µM (≈ 0.79 µg/mL)
MIC90 [3]: 11.2 µM (≈ 3.35 µg/mL)
MIC90 (Mycolicibacterium aurum): 11.2 µM (≈ 3.35 µg/mL)
MIC90 (Mycobacterium marinum): 0.7 µM (≈ 0.209 µg/mL)
MIC90 (Pseudomonas aeruginosa): > 100 µM
MIC90 (Acinetobacter baumannii): > 100 µM
MIC90 (Klebsiella aerogenes): 44.7 µM (≈ 13.4 µg/mL)
MIC90 (Enterobacter cloacae): > 275 µM
MIC90 (Staphylococcus aureus): 22.4 µM (≈ 6.69 µg/mL)
MIC90 (Klebsiella pneumoniae): > 275 µM
Activity (Vero): Non-Toxic
Activity (Macrophage): Non-Toxic
Activity [4]: 3.78 log10CFU/ml
Activity [5]: 3.65 log10CFU/ml
Activity [6]: 2.77 log10CFU/ml
Activity [7]: 3.01 log10CFU/ml
MIC90 [8]: 2.64 µM (≈ 0.79 µg/mL)
solubility [2]: Insoluble
inhibition [9]: Active
inhibition [10]: Active
inhibition [11]: Active
inhibition [12]: Active
inhibition [13]: Active

CCOC(=O)c1cn(CC)c2c(cc(N)c3cccnc32)c1=O
MIC90 [1]: 41.9 µM (≈ 13 µg/mL)
solubility [2]: Insoluble

CCOC(=O)c1c[nH]c2c(ccc3ccc[n+]([O-])c32)c1=O
MIC90 [1]: 204 µM (≈ 58 µg/mL)
solubility [2]: Insoluble

CCOC(=O)c1cn(C)c2c(cc(Br)c3cccnc32)c1=O
MIC90 [1]: 290 µM (≈ 105 µg/mL)
solubility [2]: Insoluble

CCOC(=O)c1cn(CC)c2c(ccc3cccnc32)c1=O
MIC90 [1]: 170 µM (≈ 50.3 µg/mL)
solubility [2]: Insoluble

CCOC(=O)c1c[nH]c2c(ccc3cccnc32)c1=O
MIC90 [1]: 24 µM (≈ 6.44 µg/mL)
solubility [2]: Insoluble

CCn1cc(C(=O)NN)c(=O)c2cc([N+](=O)[O-])c3cccnc3c21
MIC90 [1]: 9.84 µM (≈ 3.22 µg/mL)
solubility [2]: Insoluble

Cn1cc(C(=O)O)c(=O)c2ccc3cccnc3c21
MIC90 [1]: 25.8 µM (≈ 6.56 µg/mL)
solubility [2]: Insoluble

CCOC(=O)c1cn(CC)c2c(cc(Br)c3cccnc32)c1=O
MIC90 [1]: 318 µM (≈ 119 µg/mL)
solubility [2]: Insoluble

CCOC(=O)c1cn(C)c2c(cc(N)c3cccnc32)c1=O
MIC90 [1]: 92.1 µM (≈ 27.4 µg/mL)
solubility [2]: Insoluble

CCOC(=O)c1cn(C)c2c(ccc3cccnc32)c1=O
MIC90 [1]: 182 µM (≈ 51.5 µg/mL)
solubility [2]: Insoluble

CCOC(=O)c1cn(CC)c2c(cc([N+](=O)[O-])c3cccnc32)c1=O
MIC90 [1]: 4.99 µM (≈ 1.7 µg/mL)
MIC90 [3]: > 100 µM
MIC90 (Mycolicibacterium aurum): > 100 µM
MIC90 (Mycobacterium marinum): 0.61 µM (≈ 0.208 µg/mL)
MIC90 (Pseudomonas aeruginosa): > 100 µM
MIC90 (Acinetobacter baumannii): > 100 µM
MIC90 (Klebsiella aerogenes): 314 µM (≈ 107 µg/mL)
MIC90 (Enterobacter cloacae): > 275 µM
MIC90 (Staphylococcus aureus): 19.6 µM (≈ 6.69 µg/mL)
MIC90 (Klebsiella pneumoniae): > 275 µM
Activity (Vero): Non-Toxic
Activity (Macrophage): Non-Toxic
Activity [4]: 4.42 log10CFU/ml
Activity [5]: 3.59 log10CFU/ml
Activity [6]: 3.1 log10CFU/ml
Activity [7]: 3 log10CFU/ml
MIC90 [8]: 4.99 µM (≈ 1.7 µg/mL)
solubility [2]: Insoluble

— ChEMBL document CHEMBL4765453, “Phenanthrolinic analogs of quinolones show antibacterial activity against M. tuberculosis” (Eur J Med Chem, 2020)
